Experimental data published in ChEMBL document CHEMBL4765334, “Chemical profiling of HIV-1 capsid-targeting antiviral PF74” (Eur J Med Chem, 2020).

Tests used:
[1] = tested on: Human immunodeficiency virus 1; assay: Antiviral activity against HIV1 NL4-3 infected in human TZM-GFP cells assessed as number of GFP positive cells incubated for 48 hrs by imaging reader; assay type: functional, organism-based; conditions: Human immunodeficiency virus 1, NL4-3, TZM
Outline: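 TZM-GFP cells seeded 1 × 10^4/well and given increasing compound concentrations 24 h later; infected with HIV-1 NL4-3 (MOI = 1) after a further 24 h. Read-out after 48 h: GFP-positive cell counts (LTR-driven) versus DMSO controls. EC50 fitted as log(inhibitor) vs normalized response, variable slope, per experiment and averaged; mean ± SD, duplicates, at least two independent experiments.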

[2] = tested on: Human immunodeficiency virus 1; assay: Binding affinity to covalently-crosslinked hexameric HIV1 capsid protein A14C/E45C/W184A/M185A mutant expressed in Escherichia coli BL21(DE3)RIL assessed as change in melting temperature at 20 uM incubated for 30 mins by thermal shift dye based fluorescence analysis
Outline: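 Thermal shift: 15 μM CA121 in 50 mM sodium phosphate pH 8.0 with Sypro Orange and compound at 20 μM final or DMSO control. Heated 25 to 95 °C at 0.2 °C/10 s; fluorescence Ex 475–500, Em 520–590 nm. ΔTm = Tm(compound) − T0(DMSO) for CA hexamer melting.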

[3] = (§1) Cytotoxicity against human TZM-GFP cells incubated for 72 hrs by XTT assay; assay type: cell-based; conditions: TZM-GFP cells
Outline: (§2)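 TZM-GFP cells seeded at 1 × 10^4 per well and exposed continuously to increasing compound concentrations for 72 h. Viable cell number read by XTT proliferation kit. CC50 fitted as log(inhibitor) vs normalized response, variable slope, per independent assay and averaged. Run in duplicate, at least two independent experiments, reported as mean ± standard deviation.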

[4] = tested on: Human immunodeficiency virus 1; assay: Antiviral activity against HIV1 NL4-3 infected in human TZM-GFP cells assessed as number of GFP positive cells at 2 uM incubated for 48 hrs by imaging reader; assay type: functional; conditions: Human immunodeficiency virus 1, NL4-3, TZM
Outline: (§3)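 TZM-GFP cells seeded 1 × 10^4/well; after 24 h medium replaced with compound at the stated single concentration, then 24 h later infected with HIV-1 (MOI = 1). After 48 h, GFP-positive cells counted by imaging and percent inhibition determined versus DMSO controls. Duplicate wells, at least two independent experiments.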

TZM = assay: as §1; assay type: cell-based; conditions: tzm, 72 h; outline: as §2
[5] = tested on: Human immunodeficiency virus 1; assay: Antiviral activity against HIV1 NL4-3 infected in human TZM-GFP cells assessed as number of GFP positive cells at 20 uM incubated for 48 hrs by imaging reader; assay type: functional; conditions: Human immunodeficiency virus 1, NL4-3, TZM; outline: as §3
[6] = Metabolic stability at phase 1 in mouse liver microsomes assessed as half life at 1 uM by LC-MS/MS analysis; assay type: ADME, Microsome; conditions: for half-life at 1 µM: liver microsomes; for t1/2: microsomes, 1 µM
[7] = Metabolic stability at phase 1 in human liver microsomes assessed as half life at 1 uM by LC-MS/MS analysis; assay type: ADME, Microsome
[8] = Stability of the compound in mouse plasma assessed as half life incubated for 3 hrs by LC-MS/MS analysis; assay type: ADME, cell-free
[9] = Stability of the compound in human plasma assessed as half life incubated for 3 hrs by LC-MS/MS analysis; assay type: ADME, cell-free
[10] = Metabolic stability at phase 1 in mouse liver microsomes assessed as half life at 1 uM in presence of Cobi-cistat CYP3A inhibitor by LC-MS/MS analysis; assay type: ADME, Microsome
[11] = Metabolic stability at phase 1 in human liver microsomes assessed as half life at 1 uM in presence of Cobi-cistat CYP3A inhibitor by LC-MS/MS analysis; assay type: ADME, Microsome

| SMILES | EC50 [1] [nM] | ΔTm [2] [°C] | CC50 at 72 h [3] [µM] | inhibition at 2 µM [4] [%] | CC50 (TZM) [µM] | inhibition at 20 µM [5] [%] | half-life at 1 µM [6] [min] | t1/2 [7] [min] | t1/2 [8] [h] | t1/2 [9] [h] | t1/2 [6] [min] | t1/2 [10] [min] | t1/2 [11] [min] |
| --- | --- | --- | --- | --- | --- | --- | --- | --- | --- | --- | --- | --- | --- |
| Cc1[nH]c2ccccc2c1CC(=O)N[C@@H](Cc1ccccc1)C(=O)N1CCC[C@H]1C(=O)Nc1ccccc1 | > 20000 | 0.6 | > 50 |  |  |  |  |  |  |  |  |  |  |
| CN(C(=O)[C@H](Cc1ccccc1)NC(=O)Cc1c[nH]c2ccccc12)c1cccc(Cl)c1 |  | 4.9 |  | 38 | < 50 | 99.5 |  |  |  |  |  |  |  |
| CN(C(=O)[C@H](Cc1ccccc1)NC(=O)Cc1c[nH]c2ccccc12)c1ccccc1 | 460 | 6.1 | > 100 |  |  |  |  |  |  |  |  |  |  |
| CC(C)n1cc(CC(=O)N[C@@H](Cc2ccccc2)C(=O)N(C)c2ccc(F)cc2)c2ccccc21 | 370 | 6.5 |  |  | 18 |  | 0.5 | 0.9 | > 6 | > 6 |  |  |  |
| Cc1[nH]c2ccccc2c1CC(=O)N[C@@H](Cc1cccc(Br)c1)C(=O)N(C)c1ccccc1 |  | 3.4 |  | 0 | < 50 | 94 |  |  |  |  |  |  |  |
| Cc1ccc(N(C)C(=O)[C@H](Cc2ccccc2)NC(=O)Cc2c(C)[nH]c3ccccc23)cc1 | 310 | 9.1 |  |  | 72 |  | 0.5 | 0.9 | > 6 | > 6 |  |  |  |
| CCn1c(C)c(CC(=O)N[C@@H](Cc2ccccc2)C(=O)N(C)c2ccc(F)cc2)c2ccccc21 | 220 | 10.7 |  |  | 19 |  | 0.5 | 1 | > 6 | > 6 |  |  |  |
| CCn1c(C)c(CC(=O)N[C@@H](Cc2ccccc2)C(=O)N(C)c2ccccc2)c2ccccc21 | 280 | 10.8 |  |  | 21 |  | 0.5 | 1 | > 6 | > 6 |  |  |  |
| COc1ccc(N(C)C(=O)[C@H](Cc2ccccc2)NC(=O)Cc2c[nH]c3ccccc23)cc1 | 230 | 6.2 |  |  | > 100 |  |  | 1.6 | > 6 | > 6 | 0.6 |  |  |
| CN(C(=O)[C@H](Cc1ccccc1)NC(=O)Cc1c[nH]c2ccccc12)c1ccc(Br)cc1 | 140 | 8.3 |  |  | 45 |  |  | 2.1 | > 6 | > 6 | 0.7 | 52 | 131 |
| Cc1c(CC(=O)N[C@@H](Cc2ccccc2)C(=O)N(C)c2ccc(F)cc2)c2ccccc2n1C(C)C | 320 | 7.5 |  |  | 20 |  | 0.5 | 0.6 | > 6 | > 6 |  |  |  |
| CN(C(=O)[C@H](Cc1ccccc1)NC(=O)Cc1c[nH]c2ccccc12)c1cc(F)cc(F)c1 | 2500 | 2.3 |  |  | < 50 |  |  | 0.9 | > 6 | > 6 | 0.6 |  |  |
| COc1cccc(N(C)C(=O)[C@H](Cc2ccccc2)NC(=O)Cc2c[nH]c3ccccc23)c1 |  | 1.3 |  | 41 | > 50 | 97 |  |  |  |  |  |  |  |
| Cc1[nH]c2ccccc2c1CC(=O)N[C@@H](Cc1ccccc1)C(=O)N(C)c1cccc(Cl)c1 | 1200 | 7.6 | < 50 |  |  |  |  |  |  |  |  |  |  |
| CN(C(=O)[C@H](Cc1ccccc1)NC(=O)Cc1c[nH]c2ccccc12)c1ccc(F)cc1 | 1800 | 3.3 |  |  | > 100 |  | 0.5 | 1.3 | > 6 | > 6 |  |  |  |
| COc1ccc(N(C)C(=O)[C@H](Cc2ccccc2)NC(=O)Cc2c(C)[nH]c3ccccc23)cc1 | 630 | 8.4 |  |  | > 100 |  |  | 1 | > 6 | > 6 | 0.7 |  |  |
| Cc1cccc(N(C)C(=O)[C@H](Cc2ccccc2)NC(=O)Cc2c[nH]c3ccccc23)c1 |  | 1.6 |  | 37 | > 50 | 98 |  |  |  |  |  |  |  |
| CN(C(=O)[C@H](Cc1ccccc1)NC(=O)CCc1c[nH]c2ccccc12)c1ccccc1 |  | 2.3 |  | 0 | > 50 | 98 |  |  |  |  |  |  |  |
| Cc1c(CC(=O)N[C@@H](Cc2ccccc2)C(=O)N(C)c2ccccc2)c2ccccc2n1C(C)C | 280 | 7.8 |  |  | 16 |  | 0.5 | 0.6 | > 6 | > 6 |  |  |  |
| CN(C(=O)[C@H](Cc1ccccc1)NC(=O)Cc1c[nH]c2ccccc12)c1cccc(C(F)(F)F)c1 |  | 2.8 |  | 16 | < 50 | 96 |  |  |  |  |  |  |  |
| CC(C)n1cc(CC(=O)N[C@@H](Cc2ccccc2)C(=O)N(C)c2ccccc2)c2ccccc21 | 330 | 6 |  |  | 21 |  | 0.5 | 0.9 | > 6 | > 6 |  |  |  |
| CCN(C(=O)[C@H](Cc1ccccc1)NC(=O)Cc1c(C)n(C(C)C)c2ccccc12)c1ccccc1 |  | 7 |  | 39 | 23 | 99.7 |  |  |  |  |  |  |  |
| CCN(C(=O)[C@H](Cc1ccccc1)NC(=O)Cc1c(C)[nH]c2ccccc12)c1ccccc1 | 250 | 8.5 |  |  | 82 |  | 0.5 | 0.9 | > 6 | > 6 |  |  |  |
| Cc1ccc(N(C)C(=O)[C@H](Cc2ccccc2)NC(=O)Cc2c[nH]c3ccccc23)cc1 | 280 | 6.6 |  |  | 66 |  |  | 1.5 | > 6 | > 6 | 0.6 |  |  |
| Cc1[nH]c2ccccc2c1CC(=O)N[C@@H](Cc1ccccc1)C(=O)N(C)c1ccc(F)cc1 | 670 | 7 |  |  | > 50 |  | 0.5 | 1 | > 6 | > 6 |  |  |  |
| CN(C(=O)[C@H](Cc1ccccc1)NC(=O)Cc1c[nH]c2ccccc12)c1cccc(F)c1 |  | 2.5 | 50 | 39 |  | 97 |  |  |  |  |  |  |  |
